Rows were chosen to be rich in hits. Some 4.7% of all compounds tested hit in one or more screens of this group.
RGS4 inh = inhibitors of human RGS4. HEK293 M3R/RGS4 inducible, Fluo-4 calcium flux; stronger effect = higher value; triggered by carbachol at its EC20. B-score at 10 µM. hit rate 0.45% among 310,000. P49798;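 active = B-score, a plate-corrected calcium signal, over three deviations above library mean, with baseline fluorescence within five deviations of library mean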;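 also: RGS4 expression induced by doxycycline in cells with stable M3 receptor; B-score is computed from the integrated fluorescence ratio over baseline after carbachol; higher B-score means a larger calcium signal and so more RGS4 inhibition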
Target sequence (P49798 whole entry, looked up): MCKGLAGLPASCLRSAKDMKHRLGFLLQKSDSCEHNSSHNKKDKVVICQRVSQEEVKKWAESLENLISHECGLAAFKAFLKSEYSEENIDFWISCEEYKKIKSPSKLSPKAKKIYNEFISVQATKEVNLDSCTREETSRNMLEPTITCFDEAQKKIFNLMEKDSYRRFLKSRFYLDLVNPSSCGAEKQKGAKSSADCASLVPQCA
MrgX1 allo act = allosterically activates human MrgX1 receptor signaling | Q96LB2 | hit rate 0.63% among 310,000 | MrgX1-HEK293, Fluo-4 calcium flux, FDSS; stronger effect = higher value | AID 588675 | B-score at 10 µM;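 active = plate-corrected calcium response at least 3 library SD above typical, normal starting fluorescence, not activating the receptor alone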;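 also: compound read alongside a low EC10 to EC30 dose of BAM8-22 agonist; peak minus trough fluorescence over baseline measured at the second addition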
Target sequence (Q96LB2 whole entry, looked up): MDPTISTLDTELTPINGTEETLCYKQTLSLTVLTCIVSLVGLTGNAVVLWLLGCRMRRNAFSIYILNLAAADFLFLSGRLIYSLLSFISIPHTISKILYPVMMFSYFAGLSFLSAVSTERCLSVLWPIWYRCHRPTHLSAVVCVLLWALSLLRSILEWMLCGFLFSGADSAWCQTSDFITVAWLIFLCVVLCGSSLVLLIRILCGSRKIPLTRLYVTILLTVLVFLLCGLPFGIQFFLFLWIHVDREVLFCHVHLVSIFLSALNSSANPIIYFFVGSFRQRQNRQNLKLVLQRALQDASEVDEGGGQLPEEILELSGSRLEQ
MrgX1 ag = activates human MrgX1 receptor signaling; MrgX1-HEK293 cells, Fluo-4 calcium fluorescence, agonist mode; stronger effect = higher value; B-score at 10 µM; hit rate 0.44% among 310,000; AID 588627;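 active = calcium response B-score plate-corrected fluorescence ratio at least 3 library SD, with starting fluorescence B-score inside 5 SD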
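Material – MrgX1-expressing HEK293 cells · Input – 15,000 cells seeded per well · Dosing – compound as first of three additions · Times – overnight seeding, then 1 h dark dye loading · Measured by – kinetic Fluo-4 NW fluorescence of intracellular calcium · Read-out – B-scored fluorescence response ratio · Benchmarks – positive and negative control wells on each plate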
MrgX1 antagonist = blocks BAM8-22 activation of human MrgX1 receptor. Q96LB2. MRGX1-HEK293 calcium flux, Fluo-4, BAM8-22 antagonism; stronger effect = lower value. B-score at 10 µM. hit rate 1.3% among 310,000;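 active = calcium-response B-score plate-corrected more than 3 library SD below zero, starting fluorescence within 5 deviations, no agonist response on first addition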;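 also: peak minus trough fluorescence over baseline after final BAM8-22 challenge near maximal dose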
RGS4 pot = RGS4 potentiation or activation. HEK293 M3R/inducible RGS4, carbachol calcium flux Fluo4; stronger effect = lower value. B-score at 10 µM. hit rate 0.92% among 310,000. AID 463111;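 active = B-score of the integrated calcium signal more than 4 SD below the library mean, with starting fluorescence not abnormally high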;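 also: negative B-score means reduced calcium response which marks RGS4 activation or potentiation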
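Assay system: Inducible-RGS4 HEK293 cells carrying M3 receptor | Schedule: Compound preincubation 20 min at room temperature before agonist | Signal: Kinetic calcium fluorescence imaging with Fluo4-AM dye, 2 µM | Read-out basis: B score from integrated fluorescence ratio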
Cl transport mod = modulators of human KCC2 chloride dependent transport | KCC2 cells, thallium flux FluoZin-2 fluorescence | B-score of Tl+ flux slope (higher = more flux/activation; lower = inhibition) at 10 µM | hit rate 2.2% among 190,000;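 active = thallium flux slope and its plate-corrected score both differing from the plate sample mean at a set confidence after two filtering rounds, in either direction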;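 also: slope of fluorescence scaled to starting intensity during 10 to 20 s after thallium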
RGS4 act valid = RGS4 activation, validation assay | shares compounds with RGS4 pot | HEK293 M3R/RGS4 inducible, carbachol calcium flux Fluo4 | inhibition, % at 10 µM | hit rate 89% among 1,100;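 active = inhibition above 3 SD of the buffer control wells, cut at about 41% in these data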;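 also: signal is the integrated peak-minus-minimum Fluo4 fluorescence over baseline ratio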
RGS4 act ctr = RGS4 activator counter-screen hit in non-induced cells; shares compounds with RGS4 pot; HEK293 M3R non-induced RGS4, Fluo4 calcium flux; after carbachol challenge at its EC90; inhibition, % at 10 µM; hit rate 82% among 1,100; AID 602283;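 active = inhibition exceeding 3 SD of buffer-only control wells, cut at about 26% in these data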;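 also: percent drop in integrated peak-minus-baseline over baseline Fluo4 ratio after carbachol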
A number is an active result; n = inactive; x = not tested or not shown.

SMILES | RGS4 inh | MrgX1 allo act | MrgX1 ag | MrgX1 antagonist | RGS4 pot | Cl transport mod | RGS4 act valid | RGS4 act ctr
CC(=O)c1cccc(CN2CCCC(C(=O)c3ccc4c(c3)OCO4)C2)c1 (configuration not stated) | n | n | n | n | -8.3 | n | 74.0 | 26.3
COC(=O)c1ccccc1NC(=O)CSc1nc(Nc2ccccc2)nc(N2CCOCC2)n1 | n | n | n | n | n | x | x | x
CCc1cccc(OCC(=O)N(C)CC(=O)Nc2cccc(F)c2)c1 | n | n | n | n | n | x | x | x
Cc1ccc(-c2nn(-c3ccc(F)cc3)cc2C(=O)N(C)CC(=O)Nc2ccc(N3CCOCC3)cc2)cc1 | n | n | n | n | n | x | x | x
CCOC(=O)N1CCN(c2cc(=O)n(-c3cccc(Br)c3)c(=O)[nH]2)CC1 | n | n | n | n | n | n | x | x
N#Cc1cc(-c2ccccc2)nnc1Sc1ccc(F)cc1 | n | n | n | n | n | x | x | x
CSc1nc(NCCCO)c2c3c(sc2n1)CN(C)CC3 | n | n | n | n | -7.75 | n | n | n
O=C(OCC(=O)N1CCc2ccccc21)c1c2c(nc3ccccc13)CCCCC2 | n | n | n | n | -9.4 | n | 83 | 44
CC(C)NC(=O)CSc1ccccc1C(=O)NNC(=O)Cn1ccc(C(F)(F)F)n1 | n | n | n | n | n | x | x | x
O=C(c1ccc2c(c1)OCO2)C1CCCN(C2CCN(CCc3ccccc3)CC2)C1 (configuration not stated) | n | n | n | n | -13.2 | x | 87.0 | 55.3
Cc1nc(Nc2ccc3c(c2)OCCO3)c2oc3ccccc3c2n1 | n | n | n | n | n | n | x | x
N#CCCOC1(C#CCN2CCCC2)CCCCC1 | n | n | n | n | n | x | x | x
COc1ccc(-c2cc(C(=O)N3CCN(c4ccccc4F)CC3)c3ccccc3n2)c(OC)c1 | n | n | n | n | -8.43 | x | 56.0 | n
O=C(N=C1SC2CS(=O)(=O)CC2N1c1cc(Cl)ccc1Cl)C1CCCO1 (configuration not stated) | n | n | n | n | n | x | x | x
CCNc1nc(NC(C)(C)C)nc(N2CCCC2)n1 | n | n | n | n | -9 | n | 82 | 47
Cn1c(CC2C(=O)Nc3ccc(Br)cc32)nc2ccccc2c1=O (configuration not stated) | n | n | n | n | n | x | x | x
COc1ccc(-c2nc(N3CCCC3)[nH]c(=O)c2C#N)cc1 | n | n | n | n | n | n | x | x
COC(=O)C1CCN(c2nc3ccccc3nc2C(C#N)C(=O)OCC(C)C)CC1 (configuration not stated) | n | n | n | n | -7.92 | x | 91.0 | 75.3
Cc1c(C(=O)N2CCCCC2C)sc2nc3n(c(=O)c12)CCC3 (configuration not stated) | n | n | n | n | n | x | x | x
O=C(NCc1ccccc1)c1ccc2ccccc2n1 | n | n | n | n | n | x | x | x
CCN(CC)CC#CCC(O)(c1ccccc1)C1CCCCC1 (configuration not stated) | n | n | n | n | -10 | n | 91 | 90
CCOC(=O)N1CCC(N2CCN(CCC(C)C)C(CCO)C2)CC1 (configuration not stated) | n | n | n | n | -10.4 | n | 77.5 | 29.8
Cc1ccccc1CNCCCSc1ncccn1 | n | n | n | n | n | x | x | x
Cc1ccc(NC(=S)NC2CCSc3ccccc32)cc1C (configuration not stated) | n | n | n | n | -8.8 | x | 92 | 93
OC(CNCc1ccc(Cl)cc1)(c1ccccc1)c1ccc(F)cc1 (configuration not stated) | n | n | n | n | -9.37 | n | 94.0 | 85.8
SMILES | RGS4 inh | MrgX1 allo act | MrgX1 ag | MrgX1 antagonist | RGS4 pot | Cl transport mod | RGS4 act valid | RGS4 act ctr
CC(C)c1onc(C(=O)N2CCOCC2)c1[N+](=O)[O-] | n | n | n | n | n | n | x | x
COc1ccc(CN2CCCC(C(=O)c3ccc4c(c3)OCO4)C2)c(F)c1 (configuration not stated) | n | n | n | n | -8.33 | x | 91.0 | 80.8
O=C(Nc1ccc(-c2cccc(F)c2)cc1)C1CCCN(Cc2ccccn2)C1 (configuration not stated) | n | n | n | n | -8.1 | x | 50 | 29
Cc1cc(SCC(=O)c2ccccc2)n2nc(C)nc2n1 | n | n | n | n | -9.04 | n | n | n
OC(C#CCN1CCCC1)(c1ccccc1)c1cccnc1 (configuration not stated) | n | n | n | n | -8.2 | n | 92 | 86
Cc1ccsc1/C=N/NC(=O)c1ccc2nc[nH]c2c1 | n | n | n | n | n | n | x | x
Cc1nc2sc(C)c(C)c2c(=O)o1 | n | n | n | n | -8.5 | n | n | n
O=C(Nc1ccc(Cl)c(S(=O)(=O)N2CCOCC2)c1)c1ccc(OCC2CCCO2)cc1 (configuration not stated) | n | n | n | -11 | -11 | n | 94 | 79
CC(C)(C)NS(=O)(=O)c1ccc(CCC(=O)NCc2ccccn2)cc1 | n | n | n | n | n | x | x | x
COc1ccc(CCC(C)NC2C3CC4CC(C3)CC2C4)cc1 (configuration not stated) | n | x | x | x | -8.8 | n | 92 | 87
COC(=O)NC(=S)Nc1ccc(Oc2ccc(Cl)cc2Cl)c(Cl)c1 | n | n | n | n | -7.8 | 11 | 92 | 70
Oc1ccc(-c2nc3ccccc3s2)c(O)c1 | n | n | n | n | -7.9 | n | n | n
CCN(CC)CCn1c(=S)[nH]c2cc(C(=O)N3CC(C)CC(C)C3)ccc2c1=O (configuration not stated) | n | n | n | n | n | x | x | x
O=C(NCC(O)CO)c1csc(Nc2cccc3ccccc23)n1 (configuration not stated) | n | n | n | n | n | x | x | x
O=C(CN(C(=O)c1csnn1)c1ccc(F)cc1)NCCc1ccccc1 | n | n | n | n | n | x | x | x
CCOC(=O)c1cc(-c2ccccc2)nc2nc(N(CC)CC)sc12 | n | n | n | n | -9 | x | 88 | 76
CC(=O)c1ccc(N2CCN(C(=O)c3cc(-c4ccncc4)nc4ccc(Br)cc34)CC2)cc1 | n | n | n | n | -9.3 | x | 68 | n
COc1ccc(C/C(C)=N/NC(=S)Nc2ccc(C(C)C)cc2)cc1 | n | n | n | n | n | n | x | x
CCN(C(=O)CSc1nc2ccccc2c(=O)n1Cc1ccc(C)cc1)C1CCS(=O)(=O)C1 (configuration not stated) | n | n | n | n | n | x | x | x
CCCOc1ccc(C(=O)CCC(=O)OCC(=O)N(C)c2c(N)n(Cc3ccccc3)c(=O)[nH]c2=O)cc1 | n | n | n | n | n | x | x | x
CCCCCCCOC(=O)c1ccc(OC(=O)c2cccnc2)cc1 | n | n | n | n | -8.4 | x | 90 | 59
COC(=O)c1ccc(CN2CCN(C3CCCC3)C(CCO)C2)cc1 (configuration not stated) | n | n | n | n | -9.3 | x | 92 | 67
